The results in this text go back to the RNAGym collection of RNA variant scans (doi:10.1126/science.aae0568).

This sample holds only a part of the variants without activity. A value given as a limit tells only on which side of the number the result lay.

B1: tRNA (parent)
chain: GUUCCGUUGGCGUAAUGGUAACGCGUCUCCCUCCUAAGGAGAAGACUGCGGGUUCGAGUCCCGUACGGAACG

In this data set the parent is B1. The experiment in a line: yeast fitness relative to wild type (ratio to wild type); higher = fitter; tRNA-Arg(CCU), competitive growth, 37 C, YPD. The method, boiled down:
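For this measurement, the tRNA-Arg(CCU) gene was varied by chemical synthesis at a 3% per-site mutation rate across 69 sites, and each variant was placed at the native genomic locus in Saccharomyces cerevisiae. The pooled strains went through a 24-hour competition in YPD at 37°C in six parallel replicates, with amplicons from start and end populations read by 100-nucleotide paired-end sequencing. Darwinian fitness relative to wild type followed from the change in each genotype's frequency. Genotypes needed ≥ 100 starting reads, and estimates < 0.5 were set to 0.5.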
In the case of GUUCCGUUGGCAUAAUCGUAACGCGUCUCCCUCCUAAGGAGAAGAUUGCGGGUUCGAGUCCCGUACGGAACG [G12A G17C C46U], the yeast fitness was no more than 0.5.
The result for GUUCCGUUGGCGUAGUGGUAACGCAUCCCCCUCCAAAAGAGAAGAGUGCGGGUUCGAGUCCUGUACGGAACG [A15G G25A U28C U35A G38A C46G C62U] reads 0.527; that for GUUCCGUUGGCGUAAUGGUAACGCGUCUCCCUCCCAAGGAGAAGACUGCGGGAUCGAGUCCCGUACGGAACG [U35C U53A], 0.56.
As for GUUCCGUUGGCGUAAUGGCAACGCGUCUCCCUCCUAAGGAGAAGACUGCGGGUUAGAGUCCCGUAAGGAACG [U19C C55A C66A], the figure is no more than 0.5; as for GUUCCGUUGGCGUAAUCGUAACGCGUUUCCCUCUUAAGGAGUAGACUGCGGGUUCGAGUCCCGUACGGAACG [G17C C27U C34U A42U], no more than 0.5.
With GUUCCGUUGGCGUAAUGGUAACGCAUCUCCCUCCUAAGGAGACGACUGCGGGUUCGAGUCCCGUACGGACCG [G25A A43C A70C], the yeast fitness is 0.824.
With GUUCCGUUGGCGUAAUGGUAACGCGUCUCCCUCCUAAGGACAAGACUGCGGGUUCGAGUCCCGUAGGGAACG [G41C C66G], the yeast fitness worked out at 0.594.
Take GUUCGGUUGGCGUUAUGGUAACGCGUCUCCCUGCUAAGGAGAUGACUGCGGGUCCGAGUCCCGUACGGAACG [C5G A14U C33G A43U U54C]: the yeast fitness was no more than 0.5.
As to GUUCUGUUGGCGUAAUGGUAACGCGUCUCCCUCUUAAGGAGAAGACUGCGGGUUCGAGUUCCGUACGGAACG [C5U C34U C60U], the yeast fitness is no more than 0.5.
The result for GUUCCGUUGGCGUAAUGGUAACGCGUCUCCCUCCUAAGGAGAAGACUGGGGGCUCGAGUCCCGUACGGAACG [C49G U53C] reads 0.723; that for GUUCCGUUGGCGUAAGGGUAGCGCGUCUCUCUCCUACGGAGAAGACUGCGGGUUCGAGUCCCGUACGGAACG [U16G A21G C30U A37C], no more than 0.5.
With GUUCUGUUGGCGUAAUGGUAACGCGUCUCUCUCCUAAGGAGCAGACUGCGGGUUCGAGUGCCGUACGGAACG [C5U C30U A42C C60G], the yeast fitness is no more than 0.5.
The result for GUUCCGUUGGCGUAAUGGUAACGCAUCUCCCUCCUAAGGAGAAGUCUGCGGGUUCGUGUCCCGUACGGAACG [G25A A45U A57U] reads no more than 0.5; that for GUUCCGUUGGCGUAAUGGUAACGCGUCUCCCUCCUACGGAGAAGACUGCGGAAUCGAGUCCCGUACGGAACG [A37C G52A U53A], 0.566.
The result for GUUCCGUUGGCGUAAUGGUAACGCGUCUCGCACCUAAGGGGAAGACUGCGGGUUCGAGUCGCGUACGGAACG [C30G U32A A40G C61G] reads no more than 0.5; that for GUUCCGUCGGCGUAAUGGUAACGCGUCUCCCUCCUAAGGAGAAGACUGCGGGUUCGAGUCCCGUGCGGAACG [U8C A65G], 0.929; that for GUUCCGUUGGCAUAGUGGUAACGCCUCUCGCUCCUAAGGAGAAGACUGCGGGUUCGAGUCCCGUACCGAACG [G12A A15G G25C C30G G67C], no more than 0.5.
As for GUUCCGUUGGCGUAAAGGUAACGGGUCUCCCUCCUAAGGAGAAGAUUGCCGGUUUGUGUCCGGUACGGAUCG [U16A C24G C46U G50C C55U A57U C62G A70U], the figure is no more than 0.5; as for GUUCCGUUGGCGUAAUGGGAACGCGUCUCCCUCCUAAGGAGAAGACUGCGGGUUCGAGUCCCGUACGGACCG [U19G A70C], 0.999; as for GAUCCGUUGGCGUAAUGGUAACGCGUCUCCCUCCUAAGGAGAUGACUGCGGGUUCGCGUCUCGUACGGAACG [U2A A43U A57C C61U], 0.578.
For GCUCCGUUGGCGUAAUGGUAACGUCACUCCCUCCUAAGGAGAAGACUGCGGGUUCGGGUCCCGUACGGAACG [U2C C24U G25C U26A A57G], the yeast fitness is 0.878.
The result for GUUCUGUUGGCGUAAUGGUAACGCGUCUUCCUCCUAACGAGAAGACUGCGGGUUCGAGUCCCGUACGGAACG [C5U C29U G38C] reads no more than 0.5.
The result for GUUCCGUUGGCGUCAUGGUAACGCGUCUCCCUCCUUGGGAGAAGACUGCGGAUUCGAGUCCCGUUCGGACCG [A14C A36U A37G G52A A65U A70C] reads no more than 0.5.
The result for GUUCCGUUCGCGUAAUGGUAACGCGUCUGCCUCGUAAGGAGAAGACUGCGGGUUCGAGUCCCGUACGGAACG [G9C C29G C34G] reads no more than 0.5; that for GUUCCGUUGGCGUAAUGGUAACGCGUCUCCCUCCUAAGGAGAAGACUGCGGGUUCGAAUCCGGUACGGAACG [G58A C62G], 1.14.
For the variant GUUCCGUUGGCGUAAUGGUAACGCGUCUCCCUCCUUAGGAGACGACUGCGGGCUCGAGUCCCGUACGGAACG [A36U A43C U53C], the yeast fitness is no more than 0.5.
As for GUUCGGUUGGCGUAAUGGUGACGCGUCUCCCUCCUAAGGAGAAGAUUGCGGGUUCGAGUCCCGUACGGAACG [C5G A20G C46U], the figure is 0.638.
The result for GUUCCGUUGGCGUAAUGGUAGCGCGUCUCCCUCCUAAGGAGAAGACUGCGGGACCGAGUCGCGUACGGAACG [A21G U53A U54C C61G] reads 0.718.
The result for GUUCCGUUGGCGUGAUGGUAACGCGUCUCCCUCCUAAGGAGAAGACUGCGGGUUCGAGUCCCGUGCGGACCG [A14G A65G A70C] reads 0.755; that for GUUCCGUUGGCGUAAUGGUAUCGUGUCUCCCUCCUACGGAGAAGACUGCGGGUUCGAGUCCCGUACGGAACG [A21U C24U A37C], 0.683; that for GUUCCGUUGGCGUAAUGGUGGUGCGUCUCCCUCCUAAGGAGAAGACUGCGGGUUCGAGUCCCGUACGGAACG [A20G A21G C22U], 0.564.
Turning to GGUCCGUUGGCGUAAUGGUAACGCGUCUCCCUCCUACGGAGAAGACUGCGGGUCCGAGUCCCGUACGGAACG [U2G A37C U54C], the yeast fitness is no more than 0.5.
As for GUUCCGUUGGCGUAAUGGUAACGCGUCUCCCUCCUAAGGAGGCGACUGCGGGUUCGAGUCCCGUACGGAACG [A42G A43C], the figure is 1.17.
As for GUUCCGGUGGCGUAAUGGUAAGGCGUCUCCCUCCUAAGGAGAAGACUGCGGGUUCGAGUCCCGUACGGAACG [U7G C22G], the yeast fitness was 0.726.
As for GUUCAGUUGGUGUAAUGGUAGCGAGUCUCCCUCCUAAGGAGAAGACUGCGGAUUCGAGUACCGUACGGGACG [C5A C11U A21G C24A G52A C60A A69G], the figure is no more than 0.5.
The result for GUUCAGUGGGCGUAAUGGUAACGCGUCUCCCUCCUAUGGAGAAGACUGCGACUUCGAGCCCCGUACGGAACG [C5A U8G A37U G51A G52C U59C] reads 0.639; that for GUUCCAUUGGCGUAUUGGUAACGCGUCUCCCUCCUAAGGAGAAGACUGCGGGUUCGAGACCCGUACGCAACG [G6A A15U U59A G68C], no more than 0.5.
